Measured values: ChEMBL document CHEMBL4152267, “Structure-based design of novel quinoxaline-2-carboxylic acids and analogues as Pim-1 inhibitors” (Eur J Med Chem, 2018)
Where a name gives a salt, the structure may show the parent alone.

Legend:
[1] = molecular target: Serine/threonine-protein kinase pim-1 (Homo sapiens, UniProt P11309); test: Inhibition of recombinant human Pim1 expressed in bacterial expression system using histone H1 as substrate after 30 mins by ADP-Glo reagent based luminescence assay
Serine/threonine-protein kinase pim-1, sequence (P11309 whole entry): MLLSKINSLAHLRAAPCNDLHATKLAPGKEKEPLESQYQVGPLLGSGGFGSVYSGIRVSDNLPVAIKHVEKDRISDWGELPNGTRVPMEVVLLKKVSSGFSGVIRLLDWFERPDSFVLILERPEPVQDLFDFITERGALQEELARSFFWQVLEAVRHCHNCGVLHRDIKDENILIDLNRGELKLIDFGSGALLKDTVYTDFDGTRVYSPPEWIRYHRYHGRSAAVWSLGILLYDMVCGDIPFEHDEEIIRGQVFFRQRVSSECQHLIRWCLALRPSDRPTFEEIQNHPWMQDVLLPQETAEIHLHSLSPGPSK
In short: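 Recombinant human Pim-1 (bacterially expressed) with histone H1 at 0.8 µg/µL, 10 µM ATP, in 40 mM Tris pH 7.5, 20 mM MgCl₂ and 0.1 mg/mL BSA, for 30 min at 30 °C. ADP-Glo reagent stops the reaction (50 min, rt), then detection reagent is added (1 h, rt) and luminescence is read.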

[2] = molecular target: CDK2/Cyclin A2 (Homo sapiens, UniProt P24941); test: Inhibition of human CDK2/CyclinA using histone H1 as substrate after 30 mins by ADP-Glo reagent based luminescence assay; format: protein-complex assay
[3] = molecular target: Glycogen synthase kinase-3 (Sus scrofa, UniProt B2LUN4+I6LNT8)
[4] = molecular target: T1, Serine/threonine-protein kinase haspin (Homo sapiens, UniProt Q8TF76); test: Inhibition of recombinant human haspin kinase domain (470 to 798 residues) expressed in bacterial expression system using histone H3 peptide as substrate after 30 mins by ADP-Glo reagent based luminescence assay
T1 sequence (Q8TF76 whole entry): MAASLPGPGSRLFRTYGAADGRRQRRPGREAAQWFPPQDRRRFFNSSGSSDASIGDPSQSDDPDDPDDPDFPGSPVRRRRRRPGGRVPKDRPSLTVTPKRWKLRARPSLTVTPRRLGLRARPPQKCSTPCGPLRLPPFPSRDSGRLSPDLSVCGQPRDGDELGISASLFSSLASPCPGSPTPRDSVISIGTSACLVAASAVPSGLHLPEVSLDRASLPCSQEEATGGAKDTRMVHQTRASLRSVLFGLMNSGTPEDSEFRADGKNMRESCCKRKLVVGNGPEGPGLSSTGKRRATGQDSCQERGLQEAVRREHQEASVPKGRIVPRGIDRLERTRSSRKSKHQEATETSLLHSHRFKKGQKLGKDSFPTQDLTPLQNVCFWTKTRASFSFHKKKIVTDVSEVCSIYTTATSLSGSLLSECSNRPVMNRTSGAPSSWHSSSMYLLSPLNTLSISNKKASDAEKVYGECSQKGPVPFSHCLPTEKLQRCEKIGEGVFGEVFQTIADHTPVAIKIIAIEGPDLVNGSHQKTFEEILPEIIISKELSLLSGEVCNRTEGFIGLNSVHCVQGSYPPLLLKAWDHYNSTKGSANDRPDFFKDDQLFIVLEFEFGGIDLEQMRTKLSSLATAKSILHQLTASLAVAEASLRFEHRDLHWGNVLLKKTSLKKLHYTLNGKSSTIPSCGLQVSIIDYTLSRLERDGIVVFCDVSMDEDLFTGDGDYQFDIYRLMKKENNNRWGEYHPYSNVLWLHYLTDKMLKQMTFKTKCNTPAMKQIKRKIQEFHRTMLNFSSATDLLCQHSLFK

[5] = molecular target: CDK9/cyclin T1 (Homo sapiens, UniProt P50750); test: Inhibition of recombinant human CDK9/CyclinT expressed in baculovirus infected Sf9 insect cells using YSPTSPSYSPTSPSYSPTSPSKKKK as substrate after 30 mins by ADP-Glo reagent based luminescence assay
CDK9/cyclin T1, sequence (O60563 whole entry): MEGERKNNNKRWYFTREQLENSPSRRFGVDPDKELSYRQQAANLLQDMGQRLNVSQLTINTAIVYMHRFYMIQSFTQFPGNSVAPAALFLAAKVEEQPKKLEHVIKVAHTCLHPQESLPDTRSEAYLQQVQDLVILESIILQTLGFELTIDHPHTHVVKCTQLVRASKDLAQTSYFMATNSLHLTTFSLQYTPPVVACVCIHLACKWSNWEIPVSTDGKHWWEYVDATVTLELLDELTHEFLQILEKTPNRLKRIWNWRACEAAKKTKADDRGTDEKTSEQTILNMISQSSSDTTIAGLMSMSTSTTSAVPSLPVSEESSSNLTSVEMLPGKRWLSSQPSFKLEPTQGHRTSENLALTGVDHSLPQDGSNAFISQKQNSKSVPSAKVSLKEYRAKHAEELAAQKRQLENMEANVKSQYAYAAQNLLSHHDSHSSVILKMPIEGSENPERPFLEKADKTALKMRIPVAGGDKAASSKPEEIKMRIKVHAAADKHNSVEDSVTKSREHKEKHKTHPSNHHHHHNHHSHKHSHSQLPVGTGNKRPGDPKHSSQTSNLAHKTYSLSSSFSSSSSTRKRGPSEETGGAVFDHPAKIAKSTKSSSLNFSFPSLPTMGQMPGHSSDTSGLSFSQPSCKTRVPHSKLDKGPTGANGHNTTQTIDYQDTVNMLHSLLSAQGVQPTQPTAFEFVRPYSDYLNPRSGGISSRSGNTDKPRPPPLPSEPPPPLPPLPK
CDK9/cyclin T1, sequence (P50750 whole entry): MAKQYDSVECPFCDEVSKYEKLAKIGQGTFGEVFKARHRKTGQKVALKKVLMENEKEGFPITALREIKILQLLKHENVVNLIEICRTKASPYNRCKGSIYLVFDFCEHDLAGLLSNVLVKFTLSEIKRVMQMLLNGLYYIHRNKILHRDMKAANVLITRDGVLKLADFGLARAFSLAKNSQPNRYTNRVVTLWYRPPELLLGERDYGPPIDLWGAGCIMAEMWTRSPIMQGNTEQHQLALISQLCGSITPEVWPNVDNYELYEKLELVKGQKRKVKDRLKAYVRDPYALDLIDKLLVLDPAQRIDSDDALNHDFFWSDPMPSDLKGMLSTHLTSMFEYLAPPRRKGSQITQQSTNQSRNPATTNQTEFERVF

[6] = molecular target: Dual specificity protein kinase CLK1 (Mus musculus, UniProt P22518)
Dual specificity protein kinase CLK1, sequence (P22518 whole entry): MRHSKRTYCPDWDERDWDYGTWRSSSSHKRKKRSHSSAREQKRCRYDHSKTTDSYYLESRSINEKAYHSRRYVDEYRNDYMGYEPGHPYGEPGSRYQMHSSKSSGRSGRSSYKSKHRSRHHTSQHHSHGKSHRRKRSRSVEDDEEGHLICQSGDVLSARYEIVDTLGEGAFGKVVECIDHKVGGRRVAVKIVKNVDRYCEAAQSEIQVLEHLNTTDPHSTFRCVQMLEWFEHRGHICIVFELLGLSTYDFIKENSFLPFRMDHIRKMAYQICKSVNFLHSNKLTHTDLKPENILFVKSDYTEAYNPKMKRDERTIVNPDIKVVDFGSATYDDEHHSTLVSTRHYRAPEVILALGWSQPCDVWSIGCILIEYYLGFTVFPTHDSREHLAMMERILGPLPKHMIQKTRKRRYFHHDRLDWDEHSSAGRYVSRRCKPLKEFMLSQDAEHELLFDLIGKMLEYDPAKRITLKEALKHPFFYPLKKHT

[7] = molecular target: Dual specificity tyrosine-phosphorylation-regulated kinase 1A (Rattus norvegicus, UniProt Q63470)
[8] = tested on: KU812 cell line; test: Cytotoxicity against human KU812 cells assessed as reduction in cell viability after 48 hrs by MTT assay; format: functional, cell-based; conditions: KU812, 48 h

SMILES | IC50 [1] | IC50 [2] | IC50 [3] | IC50 [4] | IC50 [5] | IC50 [6] | IC50 [7] | EC50 [8]
NC(=O)c1nc2ccccc2nc1Nc1cccc(N2CCOCC2)c1 | > 10 µM | – | – | – | – | – | – | –
O=C(O)c1nc2ccccc2nc1Nc1ccc(O)cc1 | 0.29 µM | > 10 µM | > 10 µM | > 10 µM | > 10 µM | > 10 µM | 0.098 µM | 41.7 µM
O=C(O)c1nc2ccccc2nc1Nc1ccccc1O | 0.76 µM | > 10 µM | > 10 µM | > 10 µM | > 10 µM | > 10 µM | 0.74 µM | 178 µM
CN1CCC(c2ccc(Nc3nc4ccccc4nc3C(=O)O)cc2)CC1 | > 10 µM | – | – | – | – | – | – | –
O=C(O)c1nc2ccccc2nc1Nc1cccc(N2CCOCC2)c1 | 1.01 µM | > 10 µM | > 10 µM | > 10 µM | > 10 µM | > 10 µM | > 10 µM | 57.3 µM
Nc1cccc(Nc2nc3ccccc3nc2C(=O)[O-])c1.[K+] | 2.8 µM | > 10 µM | > 10 µM | > 10 µM | > 10 µM | > 10 µM | 1.67 µM | 63.8 µM
O=C(O)c1nc2ccccc2nc1Nc1cccc(O)c1 | – | > 10 µM | > 10 µM | > 10 µM | > 10 µM | > 10 µM | – | 38.9 µM
Cc1ccc(NC(=O)c2ccc(CN3CCN(C)CC3)cc2)cc1Nc1nccc(-c2cccnc2)n1 [IMATINIB MESYLATE] | – | – | – | – | – | – | – | 0.6 µM

Second part, led by results:

IC50 [1] | SMILES | IC50 [2] | IC50 [3] | IC50 [4] | IC50 [5] | IC50 [6] | IC50 [7] | EC50 [8]
> 10 µM | Nc1ccc(Nc2nc3ccccc3nc2C(=O)O)cc1 | – | – | – | – | – | – | –
> 10 µM | CCOC(=O)c1nc2ccccc2nc1Nc1ccc(C2CCN(C)CC2)cc1 | – | – | – | – | – | – | –
> 10 µM | CCOC(=O)c1nc2ccccc2nc1Nc1cccc(N2CCOCC2)c1 | – | – | – | – | – | – | –
> 10 µM | O=C(O)c1nc2ccccc2nc1Nc1ccc2[nH]ccc2c1 | – | – | – | – | – | – | –
> 10 µM | CCOC(=O)c1nc2ccccc2nc1Nc1cccc(O)c1 | – | – | – | – | – | – | –
> 10 µM | CCOC(=O)c1nc2ccccc2nc1Nc1cccc(N)c1 | – | – | – | – | – | – | –
> 10 µM | CCOC(=O)c1nc2ccccc2nc1Nc1ccc(N)cc1 | – | – | – | – | – | – | –
> 10 µM | CCOC(=O)c1nc2ccccc2nc1Nc1ccc(O)cc1 | – | – | – | – | – | – | –
> 10 µM | CCOC(=O)c1nc2ccccc2nc1Nc1ccc2[nH]ccc2c1 | – | – | – | – | – | – | –
> 10 µM | CCOC(=O)c1nc2ccccc2nc1Nc1ccccc1O | – | – | – | – | – | – | –
